# In publication PMC2661818 (Psychopharmacology, 2008):
# Where a name gives a salt, the structure may show the parent alone. Read-outs that look alike come from different tables or passages of the source.
# How the values were obtained:
# [1] = system: rats trained to discriminate 10 mg/kg cocaine, IP from saline; assay type: in vivo, Sprague—Dawley rats; conditions: for Maximal cocaine responding: SEM in parentheses; for Maximal levels of cocaine responding: in each/all rearing groups (BMS, AFR, LMS)
# Summary of the method: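 Adult Sprague–Dawley rats (6 per rearing condition per sex) from BMS, LMS or AFR rearing, trained at 10 mg/kg IP (15-min pretreatment) vs saline. Tests: 10 consecutive responses on either manipulandum gave a pellet. Novel training-drug doses (0.56–18 mg/kg) in random order; pretreatment 1–120 min. Group mean % drug responding: ≥80% full, ≤20% saline-like. Rates as % of vehicle.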
# [2] = system: rats discriminating cocaine injections; conditions: cited from earlier work; for Cocaine-like responding (partial): ref Witkin et al. 1991; for Substitution for the cocaine cue: reduced training dose (3.0 mg/kg cocaine), ref Terry et al. 1994
# rats = conditions: ref Moffett et al. (2006a), cited from earlier work
# [3] = Plasma cocaine assessment by LC/MS/MS; assay type: in vivo, Sprague—Dawley rats; conditions: males, 10 mg/kg IP
# [4] = rat, IP injection, cited from earlier work
# c-Fos = test: Cocaine-induced c-Fos expression; assay type: in vivo, Sprague—Dawley rats; conditions: 10 mg/kg IP, 14 days
# [5] = females, all rearing conditions
structure (smiles),measurement,setting,value
"Fc1ccc(C(OCCN2CCN(CCCc3ccccc3)CC2)c2ccc(F)cc2)cc1 [GBR12909, GBR12909 bismesylate hydrate]",Doses producing more cocaine-like responding,"[1]; females, AFR",5.6 to 18 mg/kg
same,Maximal cocaine responding,"[1]; females, AFR",80.28%
same,Maximal cocaine responding,"[1]; females, BMS",99.64%
same,Doses producing more partial responding,"[1]; females, LMS",3.2 to 10 mg/kg
same,Maximal cocaine responding,"[1]; females, LMS",83.39%
same,Effect on rate of responding,[1]; [5],dose dependently decreased
same,Generalization profile,"[1]; males, AFR, two lowest doses (1.0–3.2 mg/kg)",partial cocaine responding
same,Generalization profile,"[1]; males, BMS and LMS, two lowest doses (1.0–3.2 mg/kg)",saline responding
same,Effect on rate of responding,"[1]; males, all rearing conditions",dose dependently decreased rate of responding
"Oc1cc2c(cc1O)C(c1ccccc1)CNCC2 (stereo not shown) [SKF38393, SKF38393 hydrobromide]",Effect on rate of responding,[1]; [5],dose dependently decreased
same,Maximal levels of cocaine responding,[1]; females,approximately 50%
same,Generalization profile,"[1]; males, AFR and LMS, 18 mg/kg",partial generalization
same,Maximal cocaine responding,"[1]; males, AFR",81.41%
same,Rates of responding (disrupted),"[1]; males, BMS and AFR groups, 32 mg/kg",< 0.20 mean responses per second
same,Maximal cocaine responding,"[1]; males, BMS",95.68%
same,Maximal cocaine responding,"[1]; males, LMS",83.52%
same,Effect on rate of responding,"[1]; males, all rearing conditions",dose-dependent decreases in rates
same,Generalization profile,"[1]; males, all rearing conditions, 10 mg/kg",partial generalization
same,Cocaine-like responding (partial),[2]; 10 mg/kg cocaine training dose,20–80%
same,Substitution for the cocaine cue,[2],substitute fully
"COC(=O)[C@H]1[C@@H](OC(=O)c2ccccc2)C[C@@H]2CC[C@H]1N2C [cocaine, Cocaine hydrochloride]",Effect on rate of responding,[1]; [5],dose dependently decreased rate of responding
same,Effect on rate of responding,"[1]; males, all rearing conditions",did not have an effect on rate of responding
same,Cocaine-appropriate responding as a function of dose,"[1]; novel doses 0.56–18 mg/kg, all groups",dose-dependent increases in cocaine-appropriate responding
same,Self-administration,rats; BMS rats,did not self administer cocaine above saline levels at any dose tested
same,Dose at which self-administration was acquired,rats; LMS rats,0.0625 mg/kg/infusion
same,"Plasma cocaine levels, effect of time",[3],decreasing from 15 to 60 min
same,Time to peak plasma,[4]; ref Misra et al. 1974,4 h
same,Elimination half-life (t1/2),[4]; ref Nayak et al. 1976,48 to 60 min
same,"Fos-IR, cocaine- vs saline-treated","c-Fos; AFR females, NAcc Core and central CPu",significantly greater Fos-IR
same,"c-Fos expression, cocaine- vs saline-treated","c-Fos; AFR males, central and dorsomedial CPu",trend for significantly greater c-Fos expression
same,"c-Fos expression, cocaine- vs saline-treated","c-Fos; BMS males and females, any brain region examined",never statistically significant differences
same,"c-Fos, cocaine- vs saline-treated","c-Fos; LMS males, ICjM",showed significance
"CCCN1CCC[C@@H]2Cc3n[nH]cc3C[C@H]21 [quinpirole, quinpirole hydrochloride]",Generalization profile,"[1]; females, all groups, doses of 0.061–0.18 mg/kg",intermediate levels of responding
same,Effect on rate of responding,[1]; [5],dose dependently decreased
same,Maximal levels of cocaine responding,[1]; females,~80%
same,Generalization profile,"[1]; males, LMS, all doses except 0.125 mg/kg",only partial generalization
same,Effect on rate of responding,"[1]; males, all rearing conditions",dose dependently decreased the number of responses
same,Generalization to the cocaine cue,"[2]; 10 mg/kg cocaine training dose, ref Barrett and Appel 1989, Callahan et al. 1991, Callahan and Cunningham 1993",full generalization
same,Cocaine-like responding (partial),[2]; 10 mg/kg cocaine training dose,20–80%
same,Substitution for the cocaine cue,[2],substitute fully
